TRPC4 act – activators of mouse TRPC4 channel, primary screen, Fluo4 calcium, HEK293 TRPC4beta/mu-opioid cells; 0.49% of 310,000 active; Fluo4 calcium fluorescence; stronger effect = higher value; B-score at 10 µM;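 active = B-score above 5 SD of library B-scores, and initial fluorescence ratio not above library mean plus 5 SD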;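 note: positive B-score marks a calcium rise read as TRPC4 activation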
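System – HEK293 cells stably co-expressing mouse TRPC4beta and mu-opioid receptor · Signal – Fluo4 calcium-sensitive dye fluorescence, kinetic, 1 Hz baseline · Benchmarks – buffer (low) and maximal DAMGO (high) · Read-out – B score of integrated fluorescence ratio per well · Incubation – dye loading 45 min room temperature, 110 s kinetic read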
Kir21 block – inhibitors of mouse Kir2.1 inward-rectifier potassium channel. Inward rectifier potassium channel 2 (Mus musculus), P35561. HEK293-Kir2.1, FluxOR thallium flux fluorescence; stronger effect = lower value. B-score at 10 µM. 0.85% of 310,000 active. AID 1672, 2009;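 active = fluorescence ratio B-score at or below minus 3 SD of library scores, with starting-brightness B-score within 2 SD, cut at about -4.2 in these data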;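 note: channel flux triggered by added potassium and thallium sulfate stimulus; B-score of peak minus minimum fluorescence over baseline after thallium stimulus; more negative B-score means stronger Kir2.1 block with less thallium influx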
TRPC6 act – mouse TRPC6 channel activators, primary screen, cell-based, HEK293, membrane potential dye; B-score at 10 µM; AID 2550, 2010; HEK293-TRPC6 membrane potential dye fluorescence; stronger effect = higher value; Short transient receptor potential channel 6 (Mus musculus), Q61143; 0.13% of 310,000 active;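 active = B-score of the integrated fluorescence ratio above library mean plus 3 SD, and starting fluorescence ratio within library mean plus 5 SD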;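 note: higher score means more depolarization so channel activation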
Target sequence (Q61143 whole entry, looked up): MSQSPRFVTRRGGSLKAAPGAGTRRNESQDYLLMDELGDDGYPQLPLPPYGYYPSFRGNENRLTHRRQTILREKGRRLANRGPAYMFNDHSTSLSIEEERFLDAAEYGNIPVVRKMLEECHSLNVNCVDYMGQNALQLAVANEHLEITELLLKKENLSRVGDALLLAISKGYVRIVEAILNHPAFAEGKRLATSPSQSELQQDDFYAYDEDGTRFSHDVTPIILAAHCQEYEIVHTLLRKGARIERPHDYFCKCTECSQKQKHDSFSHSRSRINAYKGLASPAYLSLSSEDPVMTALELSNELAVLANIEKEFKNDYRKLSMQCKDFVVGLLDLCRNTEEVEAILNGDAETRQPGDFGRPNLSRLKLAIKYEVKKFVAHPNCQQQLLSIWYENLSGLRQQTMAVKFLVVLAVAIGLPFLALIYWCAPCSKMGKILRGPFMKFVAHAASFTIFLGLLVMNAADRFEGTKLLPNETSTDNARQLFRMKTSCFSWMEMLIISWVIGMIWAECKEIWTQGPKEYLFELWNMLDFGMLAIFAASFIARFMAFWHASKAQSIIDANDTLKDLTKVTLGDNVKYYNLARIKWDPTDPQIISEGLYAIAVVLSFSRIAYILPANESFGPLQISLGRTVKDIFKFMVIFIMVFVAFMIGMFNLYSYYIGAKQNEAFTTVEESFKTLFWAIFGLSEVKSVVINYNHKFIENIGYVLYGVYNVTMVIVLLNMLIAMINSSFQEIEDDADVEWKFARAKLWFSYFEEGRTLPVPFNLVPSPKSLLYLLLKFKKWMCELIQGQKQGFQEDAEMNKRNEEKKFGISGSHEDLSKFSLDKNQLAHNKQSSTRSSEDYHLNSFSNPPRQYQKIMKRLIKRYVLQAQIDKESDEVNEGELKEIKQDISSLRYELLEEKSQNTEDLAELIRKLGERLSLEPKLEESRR
TRPC4 PAM – positive allosteric modulators of TRPC4, primary screen, cell-based, mouse TRPC4beta, HEK293 mu-opioid, Fluo-4 calcium | Short transient receptor potential channel 4 (Mus musculus), Q9QUQ5 | DAMGO EC20, Fluo-4 Ca2+ flux; stronger effect = higher value | B-score at 10 µM | 0.42% of 310,000 active | AID 2227, 2009;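 active = B-score of calcium response area above 5 SD of library B-scores, with initial fluorescence ratio within 5 SD of library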;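 note: B-score of integrated fluorescence ratio over time as area under calcium response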
TRPC6 inh – mouse TRPC6 channel inhibitors, primary screen, cell-based, HEK293, membrane potential dye; Short transient receptor potential channel 6 (Mus musculus), Q61143; ACh-evoked depolarization; stronger effect = lower value; B-score at 10 µM; 1.1% of 310,000 active;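 active = B-score under library mean minus 3 SD, initial fluorescence not abnormally high, positive integrated signal ratio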;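 note: B-score derived from integrated fluorescence ratio over the kinetic read; more negative B-score means stronger inhibition of depolarization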
TRPC4 block – inhibitors of mouse TRPC4 channel, primary screen, Fluo4 calcium, HEK293 TRPC4beta/mu-opioid cells | 0.39% of 300,000 active | Short transient receptor potential channel 4 (Mus musculus), Q9QUQ5 | DAMGO-evoked Fluo4 calcium flux; stronger effect = lower value | B-score at 10 µM;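 active = B-score over 3 SD under the library average, no early fluorescence shift, positive overall ratio signal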
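Assay system: Stable TRPC4beta/mu-opioid receptor HEK293 cells | Reagent: DAMGO in two steps, submaximal then maximal | Compound dosing: Single concentration per test compound | Signal: Fluo4 Ca2+ flux fluorescence | Evaluation: Per-well B score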
TRPC4 sel inh 2 – second selectivity test of TRPC6 inhibitors: effect on mouse TRPC4; HEK293 TRPC4/MOR, membrane potential dye fluorescence; channel activated by saturating DAMGO dose; 42% of 920 active; shares compounds with TRPC6 inh; AID 2776; inhibition, % at 10 µM;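 active = compounds whose fluorescence signal differed from control wells by over 3 SD, either direction, in both duplicate plates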
TRPC4 spec – mouse TRPC4 modulation by TRPC6 hits, confirmation, selectivity assay for TRPC6 inhibitor project, cell-based, HEK293 TRPC4/mu-opioid, membrane potential dye; AID 2777, 2010; 61% of 920 active; membrane potential fluorescence; activity change, negative = inhibition, % at 10 µM; shares compounds with TRPC6 inh;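 active = rise or fall in signal beyond 3 SD of buffer-only wells in both replicate plates, either sign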;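 note: integrated kinetic ratio of fluorescence range over baseline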
HEK293 MPD ctr 2-1 – nonspecific membrane potential effects, parental HEK293, confirmation, counter-screen for TRPC6 inhibitor project, cell-based, second counter screen; shares compounds with TRPC6 inh; parental HEK293 membrane potential dye fluorescence; maximal acetylcholine challenge after compound addition; signal change vs control, % at 10 µM; 31% of 920 active; AID 2779, 2010;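 active = membrane potential signal moving either way by over 3 SD of the maximum-effect control, in both duplicate plates, meaning non-specific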
HEK293 MPD ctr-1 – membrane potential modulation in parental HEK293, confirmation, counter-screen for TRPC6 inhibitor project, cell-based | shares compounds with TRPC6 inh | parental HEK293 membrane potential dye fluorescence | membrane potential signal change, % at 10 µM | 60% of 920 active | AID 2780, 2010;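 active = membrane potential signal shifting up or down by more than 3 SD of buffer-only wells, on both duplicate plates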
HEK293 MPD ctr-2 – parental HEK293 membrane potential modulation, confirmation, counter-screen for TRPC6 modulator project, cell-based | shares compounds with TRPC6 inh | membrane potential dye fluorescence | membrane potential signal change, % at 10 µM | 51% of 2,400 active | AID 488924, 2010;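 active = membrane potential signal moves up or down beyond 5 SD from buffer-only wells, on both duplicate plates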
HEK293 MPD ctr 2-2 – second counter-screen for TRPC6 modulators: effect in parental HEK293 cells | shares compounds with TRPC6 inh | 14% of 2,400 active | membrane potential dye fluorescence; after compound, maximal acetylcholine stimulation | inhibition, % at 10 µM;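 active = membrane potential signal drops by more than 5 SD from the mean control signal, in both duplicate plates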;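 note: plate controls were acetylcholine ECmax control wells for no effect and buffer only wells for full effect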
TRPC4 ctr mod – TRPC4 modulation by TRPC6 hit compounds, confirmation, selectivity assay for TRPC6 modulator project, cell-based, HEK293 TRPC4/mu-opioid, membrane potential dye, mouse; percent change from control (negative = decrease, positive = increase), % at 10 µM; 69% of 2,400 active; membrane potential fluorescence; shares compounds with TRPC6 inh;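 active = membrane potential signal moved up or down beyond 5 SD of buffer control wells, in both duplicate plates, actives on both sides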;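 note: plate controls were assay buffer wells for no effect and DAMGO maximal-effect wells for full effect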
TRPC4/MOR inh 2 – second selectivity test of TRPC6 modulators against mouse TRPC4 | shares compounds with TRPC6 inh | HEK293 TRPC4/mu-opioid, membrane potential dye fluorescence; stimulated with maximal-effect DAMGO | inhibition, % at 10 µM | 55% of 2,400 active;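 active = drop in membrane potential signal beyond 5 SD of the control wells in both duplicate plates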;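 note: TRPC4 counter screen for TRPC6 hits run under conditions tuned for TRPC6 not TRPC4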
TRPC6 block conf – mouse TRPC6 channel inhibitors, confirmation, HEK293 cells, membrane potential dye, duplicate | ACh-evoked depolarization | 43% of 3,300 active | inhibition, % at 10 µM | shares compounds with TRPC6 inh;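 active = fluorescence ratio falls more than 5 SD below the full-stimulation control mean, in both duplicate runs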;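 note: integrated fluorescence ratio of peak minus minimum over baseline after agonist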
TRPC6 act confirm – mouse TRPC6 channel activators, confirmation, HEK293 cells, membrane potential dye, duplicate. activation, % at 10 µM. 11% of 2,800 active. shares compounds with TRPC6 inh. HEK293-TRPC6 membrane potential dye fluorescence, FDSS;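 active = ratio signal rise beyond 5 SD above unstimulated control wells' mean, seen in both duplicate runs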;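 note: plate controls were buffer EC0 wells for no effect and acetylcholine ECmax response for full effect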
* = called active by the depositor; i = inactive; . = not tested or not shown; ! = not confirmed by another sample. Compounds with a hit are over-represented: about 2.9% of the library has one in this group of screens.

SMILES | TRPC4 act | Kir21 block | TRPC6 act | TRPC4 PAM | TRPC6 inh | TRPC4 block | HEK293 MPD ctr-2 | HEK293 MPD ctr 2-2 | TRPC4 ctr mod | TRPC4/MOR inh 2 | TRPC6 block conf | TRPC6 act confirm | others
COc1cccc(NC(=O)c2ccnc(N3CCC(C(=O)NCc4cc(OC)ccc4OC)CC3)c2)c1 | i | 0 | i | i | i | i | . | . | . | . | . | .
COc1ccc(CNC(=O)CN2CCN(C(c3ccccc3)c3ccccc3)CC2)cc1 | i | -3.2 | i | i | i | i | . | . | . | . | . | .
CS(=O)c1ccccc1-c1nc(-c2cccc(Cl)c2)no1 (stereo not drawn) | i | -1.8 | i | i | -9.8* | i | . | . | . | . | i | i | TRPC4 sel inh 2=i;TRPC4 spec=i;HEK293 MPD ctr 2-1=i;HEK293 MPD ctr-1=i
COCCNc1oc(Cc2cccc3ccccc23)nc1C#N | i | -0.25 | i | i | i | i | . | . | . | . | . | .
CC(=O)Nc1ccc(C(=O)OCCC(C)C)cc1 | i | 0 | i | i | -6.8* | i | . | . | . | . | i | i | TRPC4 sel inh 2=i;TRPC4 spec=i;HEK293 MPD ctr 2-1=i;HEK293 MPD ctr-1=i
O=S1OCCN1c1ccccc1 (stereo not drawn) | i | -0.08 | i | i | i | i | . | . | . | . | . | .
CCOC(=O)c1ccc(NC(=O)Oc2cc(C)c(Cl)cc2C(C)C)cc1 | i | -2 | i | i | -9.9* | i | 126%* | i | 13%* | 31%* | i | i
Cc1onc(-c2c(F)cccc2Cl)c1C(=O)N=C(N)N1CCCC1 | i | 1.2 | i | i | i | i | . | . | . | . | . | .
CN(c1ccccc1)P(=O)(N(C)c1ccccc1)N(C)c1ccccc1 | i | -5.5* | i | i | -9.5* | i | . | . | . | . | 66%* | . | TRPC4 sel inh 2=i;TRPC4 spec=29%*;HEK293 MPD ctr 2-1=i;HEK293 MPD ctr-1=15%*
Cc1cc(Cl)ccc1Oc1ncnc2oc(-c3ccccc3)cc12 | i | 0.16 | i | i | i | i | . | . | . | . | . | .
COC(=O)c1ccccc1NC(=S)N(Cc1ccc2c(c1)OCO2)Cc1cc2ccc(C)cc2[nH]c1=O | i | -0.01 | i | i | i | i | . | . | . | . | . | .
CC(C)(C)c1ccc(/C=C2\SC(=O)N(CCNC(=O)c3cccc(S(=O)(=O)N4CCOCC4)c3)C2=O)cc1 | i | -0.02 | i | i | i | i | . | . | . | . | . | .
CCc1ccccc1NC(=O)CNC(=O)CCc1nc2sc3c(c2c(=O)[nH]1)CCCC3 | i | 2 | i | i | i | i | . | . | . | . | . | .
CC(=O)c1ccc(Nc2cc(C)nc3ccccc23)cc1 | i | 0.77 | i | i | -6.9* | i | 102%* | 144%* | i | 63%* | 84%* | i
Cc1cccn2c(=O)c3cc(C(N)=S)c(=N)n(CCCOC(C)C)c3nc12 | i | -1 | i | i | -7.3* | i | . | . | . | . | i | i | TRPC4 sel inh 2=i;TRPC4 spec=-19%*;HEK293 MPD ctr 2-1=i;HEK293 MPD ctr-1=-408%*
O=C1c2cccc3cccc(c23)C(=O)N1CC1CCN(CC(O)COCc2ccc3c(c2)OCO3)CC1 (stereo not drawn) | i | -4.1 | i | i | -7.3* | i | . | . | . | . | 83%* | i | TRPC4 sel inh 2=19%*;TRPC4 spec=-28%*;HEK293 MPD ctr 2-1=33%*;HEK293 MPD ctr-1=-323%*
Cc1ccc(/C=c2\sc3n(c2=O)CN(c2ccc(Br)cc2)CN=3)o1 | i | 1 | i | i | -5.6* | i | i | i | i | i | i | i
NC(=O)Cn1c(=O)n(CCC(=O)NCCSCc2ccccc2)c(=O)c2ccccc21 | i | 1.1 | i | i | i | i | . | . | . | . | . | .
Cc1ccc2nc(C)c(Cl)c(=O)n2c1 | i | -2.3 | i | i | i | i | . | . | . | . | . | .
CC1CCC(C(C)C)C(OC(=O)Cn2c(-c3ccccc3)[n+](C)c3ccccc32)C1 (stereo not drawn) | i | -7.6* | 12* | i | -5.6*! | i | 506%* | i | 110%* | 60%* | 63%* | 176%*
CC1(C(O)(C#CC[N+]2(C)CCCCC2)c2ccccc2)CCCC1 (stereo not drawn) | i | 1.6 | i | i | -11* | i | . | . | . | . | 107%* | i | TRPC4 sel inh 2=i;TRPC4 spec=i;HEK293 MPD ctr 2-1=-26%*;HEK293 MPD ctr-1=i

High-throughput results deposited in PubChem by Johns Hopkins Ion Channel Center.
